Measurements from article PMC3755449 (Nature communications, 2013).
Structures can show the parent of a compound that is named as a salt.

Experiments:
[1] = tested on: P. falciparum clone FVO merozoites invading RBCs; assay: Invasion assay using purified invasive merozoites; format: cell-based, Plasmodium falciparum; details: 25 and 50 μM
In short: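 Merozoites come from an FVO line selected for prolonged free-merozoite survival. Synchronized schizonts are gradient-purified, ruptured 3 hr at 37°C, and merozoites are filtered twice through 1.2 μm. About 5×10⁷ merozoites are gassed with 2.5×10⁷ pre-warmed RBCs and a range of compound concentrations for 3–4 hr at 37°C. Free merozoites are removed at 50 g for 7 min. Rings are counted by SYBR green/MitoTracker flow cytometry; IC50 by nonlinear regression.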

[2] = tested on: schizont-infected RBCs (FVO clone); assay: Schizont rupture assay; format: cell-based, Plasmodium falciparum; details: 30 μM
[3] = tested on: AMA1 secretion onto merozoite surface; assay: IFA of AMA1 secretion from micronemes; format: cell-based, Plasmodium falciparum; details: non-permeabilizing IFA, 60 μM
In short: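 Schizonts rupture with or without test compound (60 μM) present beforehand. Released merozoites are probed with polyclonal anti-AMA1 antibodies by immunofluorescence under non-permeabilizing conditions to assess surface AMA1.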

[4] = molecular target: Recombinant, his-tagged AMA1 (apical membrane antigen 1), 3D7 allele (Plasmodium falciparum (3D7 allele)) (UniProt Q7KQK5); assay: AlphaScreen or HTRF

Molecule | inhibition of merozoite invasion [1] | merozoite release from schizont-infected RBCs [2] | AMA1 secretion from micronemes [3] | IC50 [4] [nM]
CN(C)CCCN1c2ccccc2C(C)(C)c2ccccc21 [NCGC00014044, Dimetacrine] | inhibited merozoite invasion | not affected |  | 
Clc1cccc(C(c2ccc3[nH]cnc3c2)n2ccnc2)c1 (stereo not drawn) [NCGC00181034, Liarozole hydrochloride] | inhibited merozoite invasion | not affected | not affected | 
DITQQAKDIGAGPVASCFTTRMSPPQQICLNSVVNTALSTSTQSAMK [Untagged RON2L peptide] |  |  |  | 100
